Test results taken from ChEMBL document CHEMBL6121061, “Metabolomics-Guided Discovery of Bipolarolides H-O, New Ophiobolin-Type Sesterterpenes with Antibacterial Activity from the Marine-Derived Fungus Uzbekistanica storfjordensis sp. nov” (2025).
Converted amounts (≈) assume the structure as drawn. The source made the active and inactive calls. The calls are words filed in the database; no cut-off is given here.

Tests used:
Staphylococcus aureus = assay: Antibacterial activity against Staphylococcus aureus ATCC 25923 assessed as inhibition of bacterial growth at 100 uM by broth microdilution method; format: functional, organism-based
Procedure, shortened: (§1)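 Broth microdilution per EUCAST, run in duplicate, for two independent experiments. Pure compounds came from 10 mM stocks in 20% DMSO, diluted with water, and were tested at a final 100 μM for growth inhibition. Controls were gentamycin at 0.03–32 μg/mL (positive) and 0.25% DMSO with growth medium (negative).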

Streptococcus agalactiae [1] = assay: Antibacterial activity against Streptococcus agalactiae ATCC 12386 by broth microdilution method; format: functional
Procedure, shortened: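 MIC was found by EUCAST broth microdilution in duplicate over 12.5–125 μM, using compounds from 10 mM stocks in 20% DMSO diluted in water. OD600 was plotted as a concentration-effect curve, and MIC was taken as the concentration giving an OD600 of 0.05. Gentamycin at 0.03–32 μg/mL served as the positive control.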

Pseudomonas aeruginosa = assay: Antibacterial activity against Pseudomonas aeruginosa ATCC 27853 assessed as inhibition of bacterial growth at 100 uM by broth microdilution method; format: functional, organism-based; procedure, shortened: as §1
Streptococcus agalactiae [2] = assay: Antibacterial activity against Streptococcus agalactiae ATCC 12386 assessed as inhibition of bacterial growth at 100 uM by broth microdilution method
Streptococcus agalactiae [3] = assay: Antibacterial activity against Streptococcus agalactiae ATCC 12386 assessed as inhibition of bacterial growth at 100 uM by broth microdilution method; format: functional, organism-based; procedure, shortened: as §1
Escherichia coli = assay: Antibacterial activity against Escherichia coli ATCC 25922 assessed as inhibition of bacterial growth at 100 uM by broth microdilution method; format: functional, organism-based; procedure, shortened: as §1
Enterococcus faecalis = assay: Antibacterial activity against Enterococcus faecalis ATCC 29122 assessed as inhibition of bacterial growth at 100 uM by broth microdilution method; format: functional, organism-based; procedure, shortened: as §1

| MIC (Streptococcus agalactiae [1]) | SMILES | Activity (Staphylococcus aureus) | Activity (Pseudomonas aeruginosa) | Activity (Streptococcus agalactiae [2]) | Activity (Streptococcus agalactiae [3]) | Activity (Escherichia coli) | Activity (Enterococcus faecalis) | Activity (Streptococcus agalactiae [1]) |
| --- | --- | --- | --- | --- | --- | --- | --- | --- |
| 66 µM (≈ 28.2 µg/mL) | CC(C)=C/C=C\[C@H](C)[C@H]1CC[C@]2(C)C[C@H]3C4=C(CC[C@@H]12)C(=O)N(CCO)[C@@H]4C[C@@]3(C)O | inactive | inactive | Active | Active | inactive | inactive |  |
| 64 µM (≈ 27.5 µg/mL) | CC(C)=CCC[C@H](C)[C@H]1CC[C@]2(C)C[C@H]3C4=C(CC[C@@H]12)C(=O)N(CCO)[C@@H]4C[C@@]3(C)O | inactive | inactive |  | Active | inactive | inactive |  |
|  | CC(CCC[C@H](C)[C@H]1CC[C@]2(C)C[C@H]3C4=C(CC[C@@H]12)C(=O)N(CCO)[C@@H]4C[C@@]3(C)O)C(=O)O (stereo partly specified) | inactive | inactive |  |  | inactive | inactive | inactive |
|  | CC(CO)CCC[C@H](C)[C@H]1CC[C@]2(C)C[C@H]3C4=C(CC[C@@H]12)C(=O)N(CCO)[C@@H]4C[C@@]3(C)O (stereo partly specified) | inactive | inactive |  |  | inactive | inactive | inactive |
|  | CC(C)=CCC[C@H](C)[C@H]1CC[C@]2(C)C[C@H]3[C@@H]4[C@H](CC[C@@H]12)C(=O)N1CCOC41C[C@@]3(C)O (stereo partly specified) | inactive | inactive |  |  | inactive | inactive | inactive |
|  | C/C(=C\CC[C@H](C)[C@H]1CC[C@]2(C)C[C@H]3C4=C(CC[C@@H]12)C(=O)N(CCO)[C@@H]4C[C@@]3(C)O)CO | inactive | inactive |  |  | inactive | inactive | inactive |
| 86 µM (≈ 40.9 µg/mL) | CC(CCC[C@H](C)[C@H]1CC[C@]2(C)C[C@H]3C4=C(CC[C@@H]12)C(=O)N(CCO)[C@@H]4C[C@@]3(C)O)COC=O (stereo partly specified) | inactive | inactive | Active | Active | inactive | inactive |  |
|  | C/C(=C\CC[C@H](C)[C@H]1CC[C@]2(C)C[C@H]3C4=C(CC[C@@H]12)C(=O)N(CCO)[C@@H]4C[C@@]3(C)O)C(=O)O | inactive | inactive |  |  | inactive | inactive | inactive |

| SMILES | MIC (Streptococcus agalactiae [1]) | Activity (Staphylococcus aureus) | Activity (Pseudomonas aeruginosa) | Activity (Streptococcus agalactiae [2]) | Activity (Streptococcus agalactiae [3]) | Activity (Escherichia coli) | Activity (Enterococcus faecalis) | Activity (Streptococcus agalactiae [1]) |
| --- | --- | --- | --- | --- | --- | --- | --- | --- |
| CNC(C)[C@@H]1CC[C@@H](N)[C@@H](O[C@H]2[C@H](O)[C@@H](O[C@H]3OC[C@](C)(O)[C@H](NC)[C@H]3O)[C@H](N)C[C@@H]2N)O1.CN[C@@H]1[C@@H](O)[C@@H](O[C@@H]2[C@@H](O)[C@H](O[C@H]3O[C@H](C(C)N)CC[C@H]3N)[C@@H](N)C[C@H]2N)OC[C@]1(C)O.CN[C@@H]1[C@@H](O)[C@@H](O[C@@H]2[C@@H](O)[C@H](O[C@H]3O[C@H](CN)CC[C@H]3N)[C@@H](N)C[C@H]2N)OC[C@]1(C)O (stereo partly specified) | 3 µM |  |  |  |  |  |  |  |
